Published values collected from several papers.
Lines come from different studies, so protocols differ.
FLT3 K663Q: Receptor-type tyrosine-protein kinase FLT3 (FLT3, Homo sapiens, UniProt P36888, K663Q)
FLT3 D835V: Receptor-type tyrosine-protein kinase FLT3 (FLT3, Homo sapiens, UniProt P36888, D835V)
FLT3 D835H: Receptor-type tyrosine-protein kinase FLT3 (FLT3, Homo sapiens, UniProt P36888, D835H)
FLT3 D835Y: Receptor-type tyrosine-protein kinase FLT3 (FLT3, Homo sapiens, UniProt P36888, D835Y)
FLT3 autoinhibited: Receptor-type tyrosine-protein kinase FLT3, autoinhibited (FLT3, Homo sapiens, UniProt P36888)
FLT3: Receptor-type tyrosine-protein kinase FLT3 (FLT3, Homo sapiens, UniProt P36888)
FLT3 F691L/ITD: Receptor-type tyrosine-protein kinase FLT3 (FLT3, Homo sapiens, UniProt P36888, F691L/ITD)
FLT3 ITD: Receptor-type tyrosine-protein kinase FLT3 (FLT3, Homo sapiens, UniProt P36888, ITD)
FLT3 R834Q: Receptor-type tyrosine-protein kinase FLT3 (FLT3, Homo sapiens, UniProt P36888, R834Q)

O=C(Nc1c[nH]nc1C(=O)NC1CCNCC1)c1cc(F)cc(F)c1  remaining binding (FLT3 K663Q; binding; competition with immobilised ligand; 1 µM): 96%
O=C(c1ccc(Nc2nccc(-c3cc4ccccc4s3)n2)cc1)N1CCC(N2CCCC2)CC1  remaining binding (FLT3 D835V; binding; competition with immobilised ligand; 1 µM): 3.1%
c1cncc(-c2cccc(Nc3nccc(NC4CCCCC4)n3)c2)c1  remaining binding (FLT3 D835H; binding; competition with immobilised ligand; 10 µM): 1.6%
CNC(=O)[C@@H]1CC[C@@H](n2c(-c3ccc4cnccc4c3)nc3ccc(C(=O)NCc4cccc(C(N)=O)c4)cc32)C1  remaining binding (FLT3 D835Y; binding; competition with immobilised ligand; 1 µM): 100%
CN1CCN(c2ccc(Nc3nccc(-c4ccccc4)n3)cc2C(F)(F)F)CC1  remaining binding (FLT3 D835Y; binding; 10 µM): 1.3%
CN(C)c1nccc(-c2cnc3ncccn23)n1  remaining binding (FLT3 autoinhibited; binding; 1 µM): 72%
C[C@@H](c1ccc(-n2cnc3c(N)ncnc32)cc1)N1CCc2nn(C)c(Cc3ccccc3)c2C1=O  remaining binding (Receptor-type tyrosine-protein kinase FLT3 (FLT3, Homo sapiens, UniProt P36888, N841I); binding; competition with immobilised ligand; 0.1 µM): 97%
CN1CCN(c2ccc(Nc3nccc(-c4cccc([N+](=O)[O-])c4)n3)cc2C(F)(F)F)CC1  remaining binding (FLT3 D835H; binding; 10 µM): 1.1%
O=C(NCC1CCOCC1)c1n[nH]cc1NC(=O)c1c(F)cccc1F  remaining binding (FLT3; binding; competition with immobilised ligand; 1 µM): 92%
NS(=O)(=O)c1cc(NC(=O)C2(c3ccccc3Cl)CC2)ccc1Oc1cccc(Cl)c1  remaining binding (FLT3 F691L/ITD; cell-free assay; competition with immobilised ligand; 1 µM): 100%
O=C(NCCCN1CCOCC1)c1ccc(Nc2nccc(-c3cc4ccccc4s3)n2)cc1  remaining binding (FLT3 D835H; binding; competition with immobilised ligand; 1 µM): 30%
O=C(Nc1ccc(Oc2ccc(F)cc2)cc1)N1CCc2ncccc2[C@H]1c1ccc(F)cc1  remaining binding (FLT3 autoinhibited; cell-free assay; competition with immobilised ligand; 1 µM): 100%
O=C(NC1CCC1)c1ccc2nc(-c3cccc(NS(=O)(=O)NCCN4CCCCC4)c3)cn2c1  remaining binding (FLT3 ITD; cell-free assay; competition with immobilised ligand; 10 µM): 100%
C[C@H](c1ccc(F)cc1)N(Cc1cccc(C(=O)O)c1)C(=O)c1cnc2ccccc2c1  remaining binding (FLT3 D835V; cell-free assay; competition with immobilised ligand; 1 µM): 98%
CC(C)(C)c1ccc(-c2nc(CBr)nn2-c2cccc(O)c2)cc1  remaining binding (FLT3; cell-free assay; competition with immobilised ligand; 10 µM): 82%
O=C(c1ccc(Nc2ncc(Cl)c(-c3ccc(Cl)s3)n2)cc1)N1CCC(N2CCCC2)CC1  remaining binding (FLT3 D835H; binding; competition with immobilised ligand; 1 µM): 2.3%
COc1ccnn2ncc(-c3ccnc(N(C)C)n3)c12  remaining binding (FLT3 D835Y; binding; 1 µM): 97%
CO[C@@H](C)c1c(Nc2ccc([C@H](N(C)C(=O)C3CCS(=O)(=O)CC3)C(F)(F)F)cc2)cnc2cc(Cl)nn12  remaining binding (FLT3 D835Y; cell-free assay; competition with immobilised ligand; 1 µM): 59%
F[C@@H]1CCN(c2nccc(-c3cnn4ncccc34)n2)C1  remaining binding (FLT3 D835V; binding; 1 µM): 84%
COc1ncc2cc3ccccc3nc2c1C#N  remaining binding (FLT3 ITD; cell-free assay; competition with immobilised ligand; 5 µM): 94%
Nc1ncc2c(n1)-c1c([nH]c3ccc(C#CC4CC4)cc13)CCCC2  remaining binding (FLT3 K663Q; binding; competition with immobilised ligand; 1 µM): 77%
C=CC(=O)N1CCC(C(=O)NCC(=O)N2CCN(c3nc(-c4cnc(N)nc4C(F)F)nc(N4CCOCC4)n3)CC2)CC1  remaining binding (FLT3 D835Y; binding; competition with immobilised ligand; 1 µM): 99%
Cc1nc(N2CC[C@@H](O)C2)ncc1-c1cc(C(F)(F)F)cc2[nH]ncc12  remaining binding (FLT3 F691L/ITD; binding; competition with immobilised ligand; 1 µM): 69%
CCN1CCN(Cc2ccc(C(=O)Nc3ccc(C)c(Oc4ccc5c(c4)CC(=O)N5)c3)cc2C(F)(F)F)CC1  remaining binding (FLT3 R834Q; binding; competition with immobilised ligand; 1 µM): 100%
CNC(=O)Nc1ccc2c(c1)[C@@]1(CC2)OC(=O)N(CC(=O)N(Cc2ccc(F)cc2)[C@@H](C)C(F)(F)F)C1=O  remaining binding (FLT3 D835V; cell-free assay; competition with immobilised ligand; 1 µM): 81%
COc1cnc(Nc2cccc(S(N)(=O)=O)c2)nc1N1CCN(c2ccccc2)C(=O)C1  remaining binding (FLT3 D835H; binding; competition with immobilised ligand; 1 µM): 93%
CN(C)c1nccc(-c2cnn3ncccc23)n1  remaining binding (FLT3 D835Y; binding; 1 µM): 100%
CN(C)c1ncnc(-c2ccc3nc(Nc4cc(CN5CCN(C(=O)CC(F)(F)F)CC5)ccn4)[nH]c3c2)c1Cl  remaining binding (FLT3 D835H; cell-free assay; competition with immobilised ligand; 1 µM): 42%
O=C(NCCCN1CCOCC1)c1ccc(Nc2ncc(Cl)c(-c3ccc(Cl)s3)n2)cc1  remaining binding (FLT3 ITD; binding; competition with immobilised ligand; 1 µM): 0.75%
C[C@@H]1CCN(c2nccc(-c3cnn4ncccc34)n2)C1  remaining binding (FLT3 R834Q; binding; 1 µM): 71%
COc1cnc(Nc2cccc(S(N)(=O)=O)c2)nc1N1CCN(c2ccccc2)CC1  remaining binding (FLT3 D835V; binding; competition with immobilised ligand; 1 µM): 49%
FC(F)(F)c1ccc2c(c1)nc(-c1cccnc1)n2C1CC1  remaining binding (FLT3; cell-free assay; competition with immobilised ligand; 1 µM): 93%
Cc1cnc(Nc2ccc(C(=O)N3CCC(N4CCCC4)CC3)cc2)nc1-c1cc2ccccc2s1  remaining binding (Receptor-type tyrosine-protein kinase FLT3 (FLT3, Homo sapiens, UniProt P36888, D835V/ITD); binding; competition with immobilised ligand; 1 µM): 0.9%
CN(CCCC(F)(F)F)c1nccc(-c2cnn3ncccc23)n1  remaining binding (FLT3 D835Y; binding; 1 µM): 76%
O=C(c1ccc(Nc2ncc(Cl)c(-c3cc4ccccc4s3)n2)cc1)N1CCC(N2CCCC2)CC1  remaining binding (FLT3 D835V; binding; competition with immobilised ligand; 1 µM): 1.3%
N[C@H]1CCN(c2nccc(-c3cnn4ncccc34)n2)C1  remaining binding (FLT3 K663Q; binding; 1 µM): 100%
